Calb FLC: C. albicans growth inhibition with fluconazole, primary screen, CaCi-2 strain, Alamar Blue fluorescence | C. albicans CaCi-2 (fluconazole-resistant clinical isolate) + fluconazole, 48 h | growth inhibition, % (concentration not given with the values) | 300,000 tested, 0.57% active | AID 1979, 2009;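 active = growth inhibition above about 58% in most replicates, limit read from the data, passing the limit was not always enough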;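 also: all wells also contain fluconazole at 8 µg/ml as a sub-toxic cotreatment; 0% = median of DMSO wells and 100% = median of geldanamycin control wells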
Beta cell apopt: inhibitors of cytokine-induced beta cell apoptosis, primary screen, luminescence | protection from apoptosis, % (no concentration beside the values) | INS-1E cytokine-induced death, ATP luminescence, 48 h; percent of positive-control rescue, neutral wells zero | 300,000 tested, 0.8% active;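 active = Every replicate reaches about 75%, or at least half do and their mean reaches it too, limit read from the data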;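 also: 0% = cytokine-treated negative control wells and 100% = positive control rescue; higher means more ATP so stronger rescue from cytokine killing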
Mdm2-MdmX inh: inhibitors of human Mdm2-MdmX association, primary screen, cell-based, luminescence, split luciferase, SaOS-2, uHTS. Protein Mdm4 (Homo sapiens) + E3 ubiquitin-protein ligase Mdm2 (Homo sapiens), …. 330,000 tested, 3% active. AID 485346, 2010. inhibition, % at 8 µM. SaOS-2 split-luciferase Mdm2/MdmX complementation;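 active = inhibition of at least 50% at 8 µM in the primary screen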
Target sequence (O15151 whole entry, looked up): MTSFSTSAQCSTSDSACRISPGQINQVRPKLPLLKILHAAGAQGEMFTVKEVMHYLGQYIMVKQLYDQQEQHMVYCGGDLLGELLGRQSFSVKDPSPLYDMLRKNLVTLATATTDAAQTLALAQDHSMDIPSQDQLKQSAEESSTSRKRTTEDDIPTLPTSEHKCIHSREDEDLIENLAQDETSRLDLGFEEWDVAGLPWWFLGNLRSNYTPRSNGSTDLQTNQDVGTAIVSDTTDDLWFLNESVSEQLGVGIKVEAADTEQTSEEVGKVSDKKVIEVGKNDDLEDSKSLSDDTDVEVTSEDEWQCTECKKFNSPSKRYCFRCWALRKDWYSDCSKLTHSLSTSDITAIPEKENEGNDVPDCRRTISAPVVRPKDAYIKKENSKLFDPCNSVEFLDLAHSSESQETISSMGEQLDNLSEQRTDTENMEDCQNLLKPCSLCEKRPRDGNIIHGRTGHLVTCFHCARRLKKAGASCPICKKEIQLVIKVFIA
Target sequence (Q00987 whole entry, looked up): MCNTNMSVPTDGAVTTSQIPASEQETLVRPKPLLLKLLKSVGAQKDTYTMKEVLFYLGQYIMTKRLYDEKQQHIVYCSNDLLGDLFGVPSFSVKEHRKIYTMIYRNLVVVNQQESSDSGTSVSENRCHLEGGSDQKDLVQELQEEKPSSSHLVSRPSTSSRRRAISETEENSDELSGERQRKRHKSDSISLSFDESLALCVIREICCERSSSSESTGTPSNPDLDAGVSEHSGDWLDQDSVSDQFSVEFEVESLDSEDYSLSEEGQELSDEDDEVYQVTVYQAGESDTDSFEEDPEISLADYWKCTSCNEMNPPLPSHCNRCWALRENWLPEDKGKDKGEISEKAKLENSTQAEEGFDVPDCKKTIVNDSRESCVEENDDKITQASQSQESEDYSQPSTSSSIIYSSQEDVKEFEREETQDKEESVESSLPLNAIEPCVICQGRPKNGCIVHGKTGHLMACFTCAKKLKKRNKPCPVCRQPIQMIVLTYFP
CSC inhib: cancer stem cell viability inhibitors, primary screen, luminescence; 300,000 tested, 1.1% active; inhibition, % at 7.5 µM; AID 2717, 2010; cancer stem cell-like cells viability; in the data active = inhibition above about 75%; tested in HMLE shEcad cells
T cruzi inh: inhibitors of intracellular T. cruzi growth, primary screen, luminescence, NIH3T3 host cells; T. cruzi beta-gal in NIH3T3, 90 h; inhibition, % (test concentration not listed); AID 1885, 2009; 300,000 tested, 1.4% active;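 active = mean inhibition across valid replicates above about 55%, limit read from the data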;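 also: signal also drops with host cell toxicity which is not excluded here; 0% = plate median of DMSO wells and 100% = zero luminescence signal; higher percent means less beta-gal luminescence so fewer parasites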
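System: NIH/3T3 fibroblasts plus reporter T. cruzi. Medium: DMEM plus 2% FBS. Probe or stimulus: 5000 reporter trypomastigotes per well. Compound: single 50 nL compound addition per well in DMSO. Incubation: co-culture of at least 90 h after 3 h attachment. Detection: GalScreen β-gal luminescence, detergent lysis, 60 min. Evaluation: parasite load inhibition, %.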
SKKanGAS inh: S. pyogenes SKKanGAS growth inhibitors in kanamycin, primary screen, streptokinase expression inhibitor project, SKKanGAS strain, BacTiter-Glo luminescence | 300,000 tested, 1.3% active | 6 h | inhibition, % at 7.5 µM | AID 1662, 2009;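 active = mean replicate score, as percent of positive control median, at least 50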;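 also: strain carries kanamycin resistance gene driven by streptokinase promoter and grows in 40 µg/ml kanamycin; loss of luminescence reflects streptokinase promoter inhibition or plain growth inhibition; 0% = median of DMSO wells and 100% = positive control at its reference dose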
Mdm2-MdmX conf: Mdm2-MdmX complex disruptors, retested hits, confirmation, luminescence, single concentration. shares compounds with Mdm2-MdmX inh. Mdm2-MdmX binding, luminescent assay. inhibition, % at 8 µM. 10,000 tested, 55% active; in the data active = inhibition above about 40%
Full FLuc ctr: full-length luciferase signal inhibition, confirmation, counter-screen for Mdm2/MdmX interaction inhibitor project, cell-based, single concentration, SaOS-2. inhibition, % at 8 µM. SaOS-2 full-length luciferase counterscreen, luminescence. shares compounds with Mdm2-MdmX inh. 6,200 tested, 77% active;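 active = mean inhibition at 8 µM reaching about 37%, which flags the compound as non-specific, limit read from the data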;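 also: p53-null SaOS-2 cells with luciferase driven by a doxycycline-inducible promoter; compound on cells about two nights before reading with doxycycline added after day one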
* marks the source's active call; other numbers are inactive results; ? = inconclusive; . = not tested or not shown. Compounds with a hit are over-represented: about 5.7% of the library has one in this group of screens.

SMILES | Calb FLC | Beta cell apopt | Mdm2-MdmX inh | CSC inhib | T cruzi inh | SKKanGAS inh | Mdm2-MdmX conf | others
O=C(CN1C(=O)/C(=C/c2c(F)cccc2Cl)Oc2ccccc21)NCc1ccco1 | -5.3 | 9.7 | 63.7* | 43.4 | 21.2 | 6.3 | 48.8* | Full FLuc ctr=101.5*
COc1ccc(N2CCN(C(=O)Cn3cnc4c(cnn4-c4ccccc4)c3=O)CC2)cc1 | 7.3 | -5.7 | 18.8 | -8.8 | -5.6 | -3.1 | .
Cn1c2ccccc2c(=O)c2c(=O)n(C3CCCCCC3)c(C3CCCCC3)nc21 | 11.2 | . | . | . | 18.2 | 33.0 | .
COc1ccccc1N(CC(=O)Nc1cccc(C(F)(F)F)c1)S(C)(=O)=O | 7.1 | . | -7.3 | -1.7 | 2.9 | ? | .
O=C(c1cc2c(s1)CCCC2)N1CCN(Cc2ccc3c(c2)OCO3)CC1 | . | -6.1 | 30.3 | . | 26.8 | 0.3 | .
Cc1cc(C)cc(N(CCC(=O)Nc2nnc(C3CC3)s2)S(=O)(=O)c2ccc(Cl)cc2)c1 | 18.2 | -3.4 | 51.3* | 22.9 | 0.9 | 6.9 | 59.9* | Full FLuc ctr=76.5*
Nc1nc(NC(=O)c2ccccc2)nn1-c1ccccc1 | 2.0 | -3.5 | -15.9 | 0.3 | 0.7 | -11.2 | .
Cc1c(CCOC(=O)CC23CC4CC(CC(C4)C2)C3)sc[n+]1CC(=O)c1ccc(Br)cc1 | 3.9 | 38.4 | 51.1* | 117.5* | 13.0 | 35.2 | -2.0
COc1ccc(N/C(N)=N/c2nc(CSc3nnc(C)s3)cc(=O)[nH]2)cc1 | 23.0 | 5.4 | 52.1* | 0.7 | -55.6 | -6.5 | 65.0* | Full FLuc ctr=65.4*
Cc1ccc(NC(=O)c2ccc3c(c2)C(=O)N(c2cc(C)ccc2C)C3=O)nc1 | -2.6 | 10.1 | 43.1 | -8.5 | -9.7 | -5.3 | .
COc1ccc(/C=N/n2c(COc3ccccc3)n[nH]c2=S)cc1OC | 12.9 | . | 13.1 | . | 10.6 | -0.3 | .
Cc1ccc(-n2ncc3c(N4CCN(c5ccccc5)CC4)ncnc32)c(C)c1 | 54.8 | . | 70.2* | 31.2 | 19.0 | 18.5 | 69.5* | Full FLuc ctr=64.0*
CCC(=O)Nc1nnc(SCC(=O)c2ccc3c(c2)Cc2ccccc2-3)s1 | -8.3 | . | 54.8* | 18.0 | -5.1 | 6.2 | 5.2
Cc1c(CCC(C)C)c(=O)n2c([nH]c3ccccc32)c1C#N | 34.3 | 53.5 | 72.6* | 37.5 | -0.8 | 19.9 | 53.1* | Full FLuc ctr=44.8*
O=C(Nc1ccc(Cl)cc1)c1nc[nH]c1C(=O)NCCCNC(=O)c1[nH]cnc1C(=O)Nc1ccc(Cl)cc1 | . | 36.7 | 97.1* | . | . | . | -5.1
COc1ccc2cc1Oc1ccc(cc1)C[C@H]1c3c(cc(OC)c4c3Oc3c(ccc5c3[C@H](C2)N(C)CC5)O4)CCN1C | . | 121.9* | 100.3* | 105.2* | . | . | 42.2* | Full FLuc ctr=11.2
O=c1c2cc(N3CCOCC3)ccc2[nH]c(=S)n1CCCN1CCCCCC1 | ? | 5.0 | -33.0 | 0.9 | 7.8 | -3.5 | .
CC(=O)c1cccc(NC(=O)C(C)OC(=O)C2=NNC(=O)CC2)c1 (stereo not drawn) | . | 1.5 | -17.6 | -20.5 | . | . | .
Cc1ccc(Sc2c(O)c3ccccc3n(C)c2=O)cc1 | -3.1 | . | . | . | -4.7 | 15.6 | .
Cn1c(=O)c(C(=O)COC(=O)c2cc(C(F)(F)F)nc3c(C(F)(F)F)cccc23)c(N)n(CC2CC2)c1=O | -2.4 | -6.3 | 77.2* | -11.1 | -1.2 | 32.8 | 2.5
O=S(=O)(c1ccccc1)N1CCN(c2ncnc3scc(-c4ccccc4)c23)CC1 | 11.7 | 10.5 | 12.7 | 18.0 | 24.4 | -4.8 | .
CCN(CC)C(=O)Cn1c(C)c(/C=C/c2cc[n+](C)cc2)c2ccccc21 | -5.0 | -5.2 | 10.6 | -6.7 | 5.5 | 2.8 | .
CC(C)CN(C#N)c1nc(N2CCOCC2)nc(N2CCOCC2)n1 | 4.6 | -3.7 | 50.7* | 9.8 | 30.4 | 0.4 | 38.4 | Full FLuc ctr=69.7*
COc1ccc(/C=N/NC(=S)Nc2cc(S(=O)(=O)N3CCOCC3)ccc2N2CCOCC2)cc1O | -8.2 | 8.0 | 50.7* | 28.8 | 2.6 | 9.0 | 45.1* | Full FLuc ctr=83.3*
Cc1ccc(C(=O)NC2c3ccccc3-c3ccccc32)cc1 | 13.6 | -1.7 | 59.1* | 82.5* | 4.9 | -4.0 | 58.1* | Full FLuc ctr=53.5*
SMILES | Calb FLC | Beta cell apopt | Mdm2-MdmX inh | CSC inhib | T cruzi inh | SKKanGAS inh | Mdm2-MdmX conf | others
CC1CCN(C(=O)CN(c2ccc3c(c2)OCCO3)S(=O)(=O)c2ccccc2)CC1 | -2.2 | -0.4 | -24.7 | -11.2 | -3.3 | 5.5 | .
COc1ccc(OCC(=O)N2CCN(c3nnc(-c4ccc(C)cc4)c4ccccc34)CC2)cc1 | 8.3 | 33.4 | 28.2 | 6.7 | 2.9 | 47.7 | .
Cc1nnc(N2CCCC(C(=O)NCc3ccc(OC(C)C)cc3)C2)c2nn(-c3ccccc3)c(C)c12 (stereo not drawn) | -51.5 | 17.9 | 51.5* | -10.8 | 25.5 | 3.1 | 2.6
Cn1c(N)c(C(=O)COC(=O)c2cc(-c3ccccc3)nc3ccccc23)c(=O)n(C)c1=O | 71.2 | 26.7 | 66.4* | -7.1 | 33.3 | 35.9 | 29.1 | Full FLuc ctr=60.3*
COc1cc(C2C(C#N)=C(N)N(Nc3ccccc3)C3=C2C(=O)CC(C)(C)C3)ccc1OCc1cccc(F)c1 (stereo not drawn) | -1.5 | -2.7 | 61.5* | 11.2 | 37.8 | 16.4 | 18.6
O=C(CN1CCN(S(=O)(=O)c2cccs2)CC1)NCC1CCCCC1 | . | -6.2 | 2.2 | . | . | . | .
COc1ccc(-c2noc(N3CCCC(C(=O)Nc4ccc(F)cc4F)C3)n2)cc1 (stereo not drawn) | -7.9 | -1.0 | -7.3 | . | 1.5 | 1.6 | .
OCCNc1ncnc2c1c(-c1ccccc1)c(-c1ccccc1)n2Cc1ccco1 | 2.7 | 7.4 | 19.5 | -27.5 | 4.9 | 12.0 | .
Cc1ccc(NC(=O)CNC(=O)c2ccco2)nc1 | -2.0 | -3.7 | 4.9 | -11.0 | -16.8 | -2.9 | .
COC(=O)Nc1ccc(S(=O)(=O)N2CCCc3cccc(O)c32)cc1 | 22.0 | 10.0 | 55.1* | 49.3 | 1.2 | -0.3 | 52.1* | Full FLuc ctr=62.6*
CCn1c(=NC(=O)CSC(C)=O)sc2ccccc21 | 11.2 | -6.9 | -14.3 | -5.8 | -9.7 | 3.9 | .
Brc1cc2c(cc1Br)OCCOCCOCCOCCO2 | -8.4 | -2.9 | -7.4 | -7.0 | 2.7 | -7.7 | .
Cn1c(SCC(=O)Nc2ccccc2)nc2c([nH]c3ccccc32)c1=O | -5.1 | 18.7 | 66.5* | 8.3 | -21.3 | -8.0 | 10.3
C=C1CCC2[C@](C)(CO)[C@H](O)CC[C@@]2(C)[C@@H]1C/C=C1\C(=O)OC[C@H]1O (stereo partly drawn) | 3.4 | -16.6 | 68.5* | -11.8 | -28.9 | 0.0 | 63.2* | Full FLuc ctr=27.2

Screening data as filed in PubChem.
